In experiment [1] the test system is Aspergillus fumigatus. As to the kind of experiment: Activity at 1.62 uM Aspergillus fumigatus CdpNPT assessed as compound conversion rate at 1 mM after 2 hrs by HPLC analysis in presence of dimethylallyl diphosphate. In a few lines:
(§1)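 Performed in 50 mM Tris-HCl (pH 7.5) with 10 mM CaCl2, 1 mM tryptophan or derivative, and 2 mM DMAPP, using purified His6-tagged recombinant enzyme at 37 °C. Reactions were stopped with an equal volume of MeOH and protein removed by centrifugation. Products were quantified by RP18 HPLC as the conversion rate of substrate. Two independent assays were run.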

Experiment [2] has as its target Tryprostatin B synthase ftmPT1 (Aspergillus fumigatus) (UniProt Q4WAW7). The experiment can be described thus: Activity at 1.12 uM Aspergillus fumigatus FtmPT1 assessed as compound conversion rate at 1 mM after 16 hrs by HPLC analysis in presence of dimethylallyl diphosphate. In a few lines: as §1
Experiment [3] relates to Aspergillus fumigatus. The experiment can be described thus: Activity at 1.62 uM Aspergillus fumigatus CdpNPT assessed as compound conversion rate at 1 mM after 2 hrs by HPLC analysis in presence of dimethylallyl diphosphate relative to L-tryptophan. The method in brief:
(§2)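 His6-CdpNPT (1.62 µM) or His6-FtmPT1 (1.68 µM) with 1 mM tryptophan derivative and 2 mM DMAPP in Tris-HCl pH 7.5/CaCl2, 37 °C for 2 or 16 h. MeOH quench, then RP18 HPLC with 30–70% MeOH gradient. Conversion expressed relative to L-tryptophan; two independent assays.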

In experiment [4] the test system is Aspergillus fumigatus. As to the kind of experiment: Activity at 1.62 uM Aspergillus fumigatus CdpNPT assessed as compound conversion rate at 1 mM after 16 hrs by HPLC analysis in presence of dimethylallyl diphosphate relative to L-tryptophan. The method in brief:
as §2

Experiment [5] addresses Tryprostatin B synthase ftmPT1 (Aspergillus fumigatus) (UniProt Q4WAW7). As to the kind of experiment: Activity at 1.68 uM Aspergillus fumigatus FtmPT1 assessed as compound conversion rate at 1 mM after 2 hrs by HPLC analysis in presence of dimethylallyl diphosphate relative to L-tryptophan. In a few lines:
as §2

Experiment [6] shares this target. The experiment can be described thus: Activity at 1.68 uM Aspergillus fumigatus FtmPT1 assessed as compound conversion rate at 1 mM after 16 hrs by HPLC analysis in presence of dimethylallyl diphosphate relative to L-tryptophan. The method in brief:
as §2

Experiment [7] has as its system Aspergillus fumigatus. The experiment can be described thus: Activity at 0.11 to 1.62 uM Aspergillus fumigatus CdpNPT assessed as product formation at 1 mM after 2 hrs by HPLC analysis. The method in brief: (§3)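 Recombinant His6-CdpNPT (0.11–1.62 µM) with 1 mM substrate and 2 mM DMAPP in 50 mM Tris-HCl pH 7.5, 10 mM CaCl2, 100 µL, 37 °C for 2 h. Heat-inactivated enzyme served as control. Stopped with MeOH, protein spun off, products read by RP18 HPLC as peaks and retention times, conversion from peak areas.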

The test system of experiment [8] is Aspergillus fumigatus. As to the kind of experiment: Activity at Aspergillus fumigatus CdpNPT by HPLC analysis. The method in brief: (§4)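 Kinetics: 2 mM DMAPP (final) with L-tryptophan up to 5 mM, or cyclic dipeptides, in Tris-HCl pH 7.5/CaCl2 at 37 °C. Products quantified by HPLC. Km and kcat from Lineweaver-Burk and Hanes-Woolf plots; kcat/Km expressed as ratio to L-tryptophan.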

For experiment [9], the system named is Aspergillus fumigatus. The experiment can be described thus: Activity at 1.62 uM Aspergillus fumigatus CdpNPT assessed as compound conversion rate after 2 hrs by HPLC analysis. In a few lines: as §3
The target in experiment [10] is Tryprostatin B synthase ftmPT1 (Aspergillus fumigatus) (UniProt Q4WAW7). The experiment can be described thus: Activity at 1.12 uM Aspergillus fumigatus FtmPT1 assessed as compound retention time after 2 hrs by HPLC analysis. In a few lines: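 His6-FtmPT1 at 1.12 µM, 100 µL, in 50 mM Tris-HCl pH 7.5, 10 mM CaCl2 with DMAPP, 37 °C for 2 h. HPLC product retention time recorded.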

Experiment [11] has as its system Aspergillus fumigatus. As to the kind of experiment: Activity at 1.62 uM Aspergillus fumigatus CdpNPT assessed as compound retention time after 2 hrs by HPLC analysis. In a few lines:
as §3

The target of experiment [12] is Tryprostatin B synthase ftmPT1 (Aspergillus fumigatus) (UniProt Q4WAW7). As to the kind of experiment: Activity at 0.28 uM Aspergillus fumigatus FtmPT1 assessed as compound conversion at 1 mM after 2 hrs by HPLC analysis in presence of dimethylallyl diphosphate. The method in brief: as §1
For experiment [13] the target is unchanged. The experiment can be described thus: Activity at 0.54 uM Aspergillus fumigatus FtmPT1 assessed as compound conversion at 1 mM after 2 hrs by HPLC analysis in presence of dimethylallyl diphosphate. In a few lines: as §1
The target is the same in experiment [14]. The experiment can be described thus: Ratio Kcat to Km for Aspergillus fumigatus FtmPT1 by HPLC analysis relative to L-tryptophan.
Experiment [15] shares this target. The experiment can be described thus: Activity at 1.68 uM Aspergillus fumigatus FtmPT1 assessed as compound conversion at 1 mM after 2 hrs by HPLC analysis in presence of dimethylallyl diphosphate.
In experiment [16] the test system is Aspergillus fumigatus. The experiment can be described thus: Activity at 0.28 uM Aspergillus fumigatus CdpNPT assessed as compound conversion rate at 1 mM after 2 hrs by HPLC analysis in presence of dimethylallyl diphosphate. In a few lines: as §3
The subject of experiment [17] is Aspergillus fumigatus. The experiment can be described thus: Activity at 0.11 uM Aspergillus fumigatus CdpNPT assessed as compound conversion rate at 1 mM after 2 hrs by HPLC analysis in presence of dimethylallyl diphosphate. The method in brief: as §3
In experiment [18] the test system is Aspergillus fumigatus. As to the kind of experiment: Ratio Kcat to Km for Aspergillus fumigatus CdpNPT by HPLC analysis relative to L-tryptophan. In a few lines: as §4
For experiment [19], the system named is Aspergillus fumigatus. The experiment can be described thus: Activity at 0.54 uM Aspergillus fumigatus CdpNPT assessed as compound conversion rate at 1 mM after 2 hrs by HPLC analysis in presence of dimethylallyl diphosphate. In a few lines:
as §3

Calls of active or inactive are those of the source. The rule behind the calls is not given here.

Tryprostatin B synthase ftmPT1 (Aspergillus fumigatus), sequence (Q4WAW7 whole entry): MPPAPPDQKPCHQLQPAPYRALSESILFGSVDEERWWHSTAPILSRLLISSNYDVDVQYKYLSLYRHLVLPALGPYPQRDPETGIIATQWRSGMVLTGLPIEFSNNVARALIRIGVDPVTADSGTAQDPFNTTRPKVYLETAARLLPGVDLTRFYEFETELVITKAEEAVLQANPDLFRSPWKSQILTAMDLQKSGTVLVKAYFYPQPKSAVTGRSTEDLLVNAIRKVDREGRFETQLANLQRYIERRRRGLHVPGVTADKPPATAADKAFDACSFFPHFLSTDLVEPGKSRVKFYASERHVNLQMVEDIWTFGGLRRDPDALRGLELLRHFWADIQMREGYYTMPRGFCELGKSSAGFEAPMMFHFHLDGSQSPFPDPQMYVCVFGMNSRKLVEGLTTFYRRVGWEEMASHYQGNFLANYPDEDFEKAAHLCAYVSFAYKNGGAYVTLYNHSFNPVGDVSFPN

As to `N[C@@H](Cc1ccc(O)cc1)C(=O)O`, the outcome in [1] and in experiment [2] was inactive.

As for `O=C(O)Cc1c[nH]c2ccccc12`, the Activity was below 1.7% in [3], 45.3% in experiment [4], below 2.8% in experiment [5] and below 0.6% in experiment [6].

For `N[C@@H](Cc1c[nH]c2ccccc12)C(=O)O`, the outcome in [7] was Active. For the same compound, the Km in experiment [8] was 830 µM. In addition, in [8], the kcat amounted to 0.005 s⁻¹. In addition, the results for the Activity in [9], in [10] and in experiment [11] were 18.1%, 13.9 min and 16.5 min, respectively.

For the compound `CN[C@@H](Cc1c[nH]c2ccccc12)C(=O)O`, the Activity was 126% in experiment [3], 114% in experiment [4], below 3.7% in [5] and 29.4% in [6].

`Cc1cccc2[nH]cc(CC(N)C(=O)O)c12` (racemic): the Activity in experiment [3] came to 72.6%; in [4], 61.4%; in experiment [5], 16%; in experiment [6], 19.4%.

Turning to `Cc1ccc2[nH]cc(CC(N)C(=O)O)c2c1` (racemic), the Activity in experiment [3] is below 1.5%; in experiment [4] it was 20.2%; in [5], below 2.4%; in experiment [6] it was 10.3%.

Regarding `NC(Cc1c[nH]c2cc(F)ccc12)C(=O)O` (racemic), the Activity stood at 17.7% in experiment [3], 13.8% in experiment [4], 55.1% in experiment [5] and 55.5% in [6].

As for `Cc1ccc2c(CC(N)C(=O)O)c[nH]c2c1` (racemic), the Activity is below 0.9% in experiment [3], 13.5% in experiment [4], 148% in experiment [5] and 96% in experiment [6].

As for `Cc1cccc2c(CC(N)C(=O)O)c[nH]c12` (racemic), the Activity in experiment [3] was 50.6%; in [4], 37.9%; in [5], 76.4%; in experiment [6], 64.1%.

In the case of `O=C1N[C@@H](Cc2c[nH]c3ccccc23)C(=O)N2CCC[C@@H]12`, the result in [12], in experiment [13] and in [15] was Active. Further, in experiment [14], the Ratio was 675.

As to `NC(Cc1c[nH]c2ccc(Br)cc12)C(=O)O` (racemic), the Activity in experiment [3] was below 1.2%; in experiment [4], below 0.4%; in experiment [5], below 1.9%; in experiment [6], below 0.4%.

On to `N[C@H](CC(=O)O)Cc1c[nH]c2ccccc12`, for which the Activity is below 3.4% in experiment [3], below 1.1% in [4], below 5.5% in [5] and below 1.1% in [6].

Regarding `NCCc1c[nH]c2ccccc12`, the Activity was below 3.3% in experiment [3], below 1% in [4], below 5.3% in experiment [5] and below 1.1% in experiment [6].

In the case of `Cn1cc(CC(N)C(=O)O)c2ccccc21` (racemic), the Activity in [3] is below 1.1%; in experiment [4], below 0.3%; in experiment [5], below 1.7%; in experiment [6] it was below 0.3%.

`N[C@@H](Cc1c[nH]c2ccc(F)cc12)C(=O)O`: the Activity was below 0.7% in experiment [3], 1.9% in [4], below 1.2% in experiment [5] and 4.3% in experiment [6].

Regarding `O=C1N[C@H](Cc2c[nH]c3ccccc23)C(=O)N[C@H]1Cc1ccc(O)cc1`, the outcome in [16], in experiment [17], in experiment [7] and in experiment [19] was Active. For the same compound, the Km in experiment [8] worked out at 128 µM. The catalytic constant (kcat) in [8] stood at 0.46 s⁻¹. In addition, in [18], the Ratio amounted to 598.

As to `N[C@@H](Cc1c[nH]c2ccc(O)cc12)C(=O)O`, the Activity in [3] is below 0.8%; in experiment [4], below 0.3%; in experiment [5], below 1.3%; in [6] it was below 0.3%.

For the compound `CC(N)(Cc1c[nH]c2ccccc12)C(=O)O` (racemic), the Activity in experiment [3] is 25%; in [4], 24.5%; in [5] it was below 2.3%; in [6], 1%.

By Km is commonly meant the concentration of substrate that gives half-maximal velocity. The kcat is the maximal rate divided by the concentration of active sites.

The values are drawn from ChEMBL document CHEMBL1151808, “Substrate promiscuity of the cyclic dipeptide prenyltransferases from Aspergillus fumigatus ( section sign)” (J Nat Prod, 2009).
